ARNT-TACC3 inh – disruptors of ARNT/TACC3 protein interaction, primary screen, biochemical, AlphaScreen, single concentration | AlphaScreen His-ARNT PAS-B/GST-TACC3 binding, luminescence; TACC3 fragment carries E629A point mutation | 390,000 tested, 0.66% active | inhibition, % at 9.99 µM | AID 623870, 2012 | Transforming acidic coiled-coil-containing protein 3 (Homo sapiens), Q9Y6A5;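 active = mean inhibition of replicates at least 50% and at least half of replicates each reaching 50%; inconclusive = half or more replicates reach 50% but mean below 50%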
SIRT5 block – SIRT5 desuccinylase inhibitors, primary screen, biochemical, fluorescence imaging, single point, set 5 | AID 652115, 2013 | Purified SirT5, succinyl-peptide AMC, trypsin-coupled fluorescence | inhibition, % at 15 µM | 330,000 tested, 1.1% active | NAD-dependent protein deacylase sirtuin-5, mitochondrial (Homo sapiens), Q9NXA8; in the data active = inhibition above about 15%; inconclusive = no clear call, values can overlap the other calls
Target sequence (Q9NXA8 whole entry, looked up): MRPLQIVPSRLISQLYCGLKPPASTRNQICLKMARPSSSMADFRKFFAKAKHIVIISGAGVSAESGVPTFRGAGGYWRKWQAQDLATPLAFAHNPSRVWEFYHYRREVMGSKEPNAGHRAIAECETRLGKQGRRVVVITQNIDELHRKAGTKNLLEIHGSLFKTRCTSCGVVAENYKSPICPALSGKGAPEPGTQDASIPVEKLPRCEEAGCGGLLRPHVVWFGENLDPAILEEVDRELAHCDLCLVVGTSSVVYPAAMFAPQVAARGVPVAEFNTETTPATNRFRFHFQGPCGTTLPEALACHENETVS
DENV2 CPE – inhibitors of DENV2 cytopathic effect, primary screen, cell-based, plate reader, single concentration. DENV2-infected cells, cytopathic effect rescue. CPE inhibition, % at 9.99 µM. 350,000 tested, 1.7% active. AID 651640, 2012; in the data active = CPE inhibition above about 20%, passing the limit was not always enough; inconclusive = no clear call, values can overlap the other calls; tested in BHK-21 cells
FGF22 binding – binders of human FGF22 protein, primary screen, FGF22 synaptogenesis inhibitor project, biophysical, thermal shift, single point | Fibroblast growth factor 22 (Homo sapiens), Q9HCT0 | recombinant FGF22 thermal shift, SYPRO orange fluorescence; percent of sucrose octasulfate shift, DMSO zero | activity (Tm shift, normalised), % at 9.99 µM | 340,000 tested, 1.5% active | AID 651658, 2012;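 active = mean Tm shift, scaled 0 neutral to 100 positive control, at about 1.3% or above, every replicate too, limit read from the data; inconclusive = no clear call, values can overlap the other calls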
Target sequence (Q9HCT0 whole entry, looked up): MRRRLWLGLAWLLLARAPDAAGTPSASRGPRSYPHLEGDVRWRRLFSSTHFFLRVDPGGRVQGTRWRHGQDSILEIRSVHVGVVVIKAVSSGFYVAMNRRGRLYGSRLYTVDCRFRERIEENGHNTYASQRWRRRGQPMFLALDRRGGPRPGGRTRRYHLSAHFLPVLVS
FN deposit inh – inhibitors of fibronectin matrix deposition, primary screen, AH1F cells, Alexa488-fibronectin fluorescence, plate reader. AH1F fibroblasts, overnight. inhibition, % at 12.6 µM. 350,000 tested, 0.086% active. AID 743247, 2014;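 active = mean inhibition across replicates of 30% or more, regardless of how many single replicates reach that level; inconclusive = mean under 30% yet at least half of replicates reach 30%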
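Schedule: 1 h cell adhesion before compound, then overnight fibronectin incubation; test system: AH1F fibroblast monolayer depositing Alexa488-labelled fibronectin into matrix; quantity: 10000 AH1F cells per well; probe or stimulus: fluorescent fibronectin at 24 nM final; signal: fluorescence, ex 485 nm, em 525 nm; evaluation: percent inhibition as loss of matrix-bound fibronectin fluorescence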
Xi reactivation – activators of inactive X chromosome reactivation, primary screen, imaging, XiGFP fibroblasts, GFP high-content imaging, set 2; XiGFP mouse fibroblasts, % GFP-positive cells imaging, 3 d; cells co-treated with 5-aza-dC sensitizer; scaled so ellipticine positive control = 100%; activation, % at 7.58 µM; 360,000 tested, 0.055% active;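 active = mean normalized replicate activation at least 10% and every replicate at or above 10%; inconclusive = only one of the two criteria met; inactive = mean below 10% and not all replicates reach 10%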
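Assay system – SV40-immortalized XiGFP fibroblast cells, line 68-5-11 · Buffer or medium – DMEM supplemented with 5-aza-dC as sensitizing agent · Dosing – one concentration, pinned · Benchmarks – positive control ellipticine, 6 µM final · Times – 3 days compound exposure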
Large screens that a line does not name were inactive; ! = repeats disagree. Only some compounds are listed: those with a hit (about 3.8% of all), similar ones and a draw of the others.

C[C@@H]1CN([C@@H](C)CO)C(=O)c2cccc(NS(C)(=O)=O)c2O[C@@H]1CN(C)C(=O)Nc1cccc2ccccc12	none (no result: FN deposit inh)
c1ccc(-n2cc(CN3CCCC3)c(-c3ccc4c(c3)OCO4)n2)cc1	DENV2 CPE inconclusive, FGF22 binding 43.2
CNC(=O)C[C@H]1CC[C@@H]2[C@H](COc3ccc(NC(=O)NCc4ccccc4)cc3C(=O)N2C)O1	none (no result: SIRT5 block)
C[C@H]1CN([C@@H](C)CO)C(=O)c2cc(NC(=O)Nc3ccc(C(F)(F)F)cc3)ccc2O[C@H]1CN(C)C(=O)Nc1ccc2c(c1)OCO2	none (no result: FN deposit inh)
C[C@H](CO)N1C[C@H](C)[C@H](CN(C)S(=O)(=O)c2ccc(Cl)cc2)Oc2c(NC(=O)CCCCCC(=O)Nc3ccccc3N)cccc2C1=O	none (no result: ARNT-TACC3 inh)
CC(=O)Nc1cccc(Oc2ncnc3scc(-c4ccccc4)c23)c1	none (no result: ARNT-TACC3 inh, SIRT5 block, DENV2 CPE, FGF22 binding)
C[C@@H]1CN([C@@H](C)CO)C(=O)c2cc(NC(=O)CCC(F)(F)F)ccc2O[C@@H]1CN(C)C(=O)Nc1ccccc1	DENV2 CPE 25.8
Cc1nn(C)c(C)c1CCC(=O)O	none
CC(C)NC(=O)Nc1ccc2c(c1)CC(=O)N([C@H](C)CO)C[C@@H](C)[C@H](CN(C)Cc1ccc(C(=O)O)cc1)O2	DENV2 CPE inconclusive (no result: FN deposit inh)
O=C(NCc1nc2ccccc2[nH]1)C1=C[C@@H](C2CCCCC2)C[C@@H](OCc2ccc(CO)cc2)O1	none
Cc1c(N)cc(S(=O)(=O)O)cc1NC(=O)c1cccc([N+](=O)[O-])c1	SIRT5 block 28
Cc1ccc(S(=O)(=O)N(C)C[C@@H]2OCCCC[C@@H](C)Oc3ccc(NS(C)(=O)=O)cc3C(=O)N([C@@H](C)CO)C[C@H]2C)cc1	DENV2 CPE 36.0
CN(C)Cc1c(O)ccc2c(-c3ccccc3)cc(=O)oc12	FGF22 binding 43.0 (no result: FN deposit inh)
O=C(NCc1ccccc1)C1=C[C@@H](c2ccc3c(c2)OCO3)C[C@@H](OCc2ccc(CO)cc2)O1	DENV2 CPE 21.8!
O=C(C[C@@H]1CC[C@H]2[C@@H](COC[C@@H](O)CN2C(=O)c2cccnc2)O1)Nc1ccc(-c2ccccc2)cc1	none
COCC(=O)N(C)C[C@H]1Oc2ncc(-c3ccccc3OC)cc2C(=O)N([C@@H](C)CO)C[C@@H]1C	DENV2 CPE 21 (no result: ARNT-TACC3 inh)
C[C@@H]1CCCCO[C@@H](CN(C)C(=O)c2ccccc2)[C@H](C)CN([C@@H](C)CO)C(=O)c2cc(NC(=O)Nc3ccccc3)ccc2O1	none
COc1ccc(CNC(=O)OC2CC3CC2[C@H]2CCCCN2C3=O)cc1 (some centres undefined)	none (no result: ARNT-TACC3 inh)
CO[C@H]1CC[C@H]2CCN(C)C(=O)[C@@H](C)[C@H](OC)CN(C)C(=O)c3cccc(C#N)c3OC[C@@H]1O2	none
O=C1CN(S(=O)(=O)Cc2ccccc2)C[C@@H]2[C@H](c3ccc(C#Cc4cccc(F)c4)cc3)[C@H](CO)N12	SIRT5 block 16.7 (no result: ARNT-TACC3 inh, FGF22 binding, FN deposit inh)
CC(C)CCNC(=O)c1ccc2c(c1)ncn2C1CCCC1	FGF22 binding 44.6
COc1cccc(C(=O)Nc2ccc3c(c2)OC[C@H](C)NC[C@H](C)[C@@H](OC)CN(C)C3=O)c1	DENV2 CPE 25 (no result: ARNT-TACC3 inh, FGF22 binding)
C[C@@H]1CCCCO[C@@H](CN(C)S(=O)(=O)c2ccc(F)cc2)[C@H](C)CN([C@H](C)CO)C(=O)c2cc(NS(=O)(=O)c3ccc(Cl)cc3)ccc2O1	SIRT5 block 17 (no result: FGF22 binding)
Cc1ccc(NS(=O)(=O)c2c(F)cc(F)c(Cl)c2F)cc1S(=O)(=O)N1CCOCC1	FGF22 binding 44 (no result: SIRT5 block)
Cc1c(C(=O)N2CCOCC2)oc2ccccc12	SIRT5 block 16
Cc1cc(Nc2ccc(Br)cc2)n2nc(C)nc2n1	ARNT-TACC3 inh 11 (no result: SIRT5 block)
O=C(CCc1ccccc1)NNC(=O)c1ccccc1Cl	none
CN/N=C/c1ccc(C#N)cc1	FGF22 binding 43
